From ChEMBL document CHEMBL1124704, “Synthesis and immunosuppressive activity of some side-chain variants of mycophenolic acid” (J Med Chem, 1990)
Values joined by “and” are separate entries in the source; they are usually repeats but may differ in a detail not shown here. Equal entries are not always repeated.

Legend:
[1] = In vitro inhibition of human lymphocyte proliferation in response to phytohemagglutininin (PHA) was determined; format: functional
[2] = In vitro inhibition of human lymphocyte proliferation in response to pokeweed mitogen(PWM) was determined; format: functional
[3] = In vitro inhibition of human lymphocyte proliferation in response to staphylococcus protein A(SPA) was determined; format: functional
[4] = target: Inosine-5'-monophosphate dehydrogenase 1 (Homo sapiens, UniProt P20839); assay: In vitro inhibition of inosine Inosine-5'-monophosphate dehydrogenase
Outline: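 IMPD came from a MOLT-4 cell lysate: five freeze-thaw cycles, then the high-speed (ca. 31000g) supernatant was kept. Assay in 50 mM potassium phosphate pH 7.4 with 10 μM [¹⁴C]IMP, 0.3 mM NAD, 0.1 M KCl and 1 mM EDTA, 25 min at 37 °C. Stopped with HClO₄; IMP/XMP quantified by anion-exchange HPLC with radioflow detection. Five concentrations, 0.02–5.0 μg/mL; IC₅₀ determined graphically.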

Mus musculus [5] = assay: In vivo total no of plaques in spleen was determined after 100 mg/kg oral administration in mice.; format: functional
Mus musculus [6] = assay: The compound was tested in vivo for inhibition of plaques per million after 40 mg/kg oral administration in mice.; format: functional
Mus musculus [7] = assay: In vivo total no of plaques in spleen was determined after 50 mg/kg oral administration in mice.; format: functional
Mus musculus [8] = assay: In vivo inhibition of plaque-forming cells in the spleen (PFC/spleen) after 100 mg/kg oral administration in mice.; format: functional
Mus musculus [9] = assay: In vivo antibody response to sheep red blood cells(SRBC) by plaque-forming cells in the spleen (PFC/spleen) after 40 mg/kg oral administration in mice.; format: functional
Mus musculus [10] = assay: The compound was tested in vivo for inhibition of plaques per million after 50 mg/kg oral administration in mice.; format: functional
Mus musculus [11] = assay: The compound was tested in vivo for inhibition of plaques per million after 25 mg/kg oral administration in mice.; format: functional
Mus musculus [12] = assay: The compound was tested in vivo for inhibition of plaques per million after 100 mg/kg oral administration in mice.; format: functional
Mus musculus [13] = assay: In vivo inhibition of plaque-forming cells in the spleen (PFC/spleen) after 40 mg/kg oral administration in mice.; format: functional
Mus musculus [14] = assay: In vivo antibody response to sheep red blood cells(SRBC) by plaque-forming cells in the spleen (PFC/spleen) after 50 mg/kg oral administration in mice.; format: functional
Mus musculus [15] = assay: In vivo antibody response to sheep red blood cells by plaque-forming cells in the spleen (PFC/spleen) after 25 mg/kg oral administration in mice.; format: functional
Mus musculus [16] = assay: In vivo inhibition of plaque-forming cells in the spleen (PFC/spleen) after 25 mg/kg oral administration in mice.; format: functional
Mus musculus [17] = assay: In vivo total no of plaques in spleen was determined after 25 mg/kg oral administration in mice.; format: functional
Mus musculus [18] = assay: In vivo antibody response to sheep red blood cells(SRBC) by plaque-forming cells in the spleen (PFC/spleen) after 100 mg/kg oral administration in mice.; format: functional
Mus musculus [19] = assay: The compound was tested in vivo for inhibition of plaque-forming cells in the spleen (PFC/spleen) after 50 mg/kg oral administration in mice; format: functional
Mus musculus [20] = assay: In vivo antibody response to sheep red blood cells(SRBC) by plaque-forming cells in the spleen (PFC/spleen) after 25 mg/kg oral administration in mice.; format: functional
Mus musculus [21] = assay: (§1) In vivo antibody response to sheep red blood cells(SRBC) by plaques per million after 25 mg/kg oral administration in mice.; format: functional
Mus musculus [22] = assay: In vivo inhibition of plaques per million after 25 mg/kg oral administration in mice.; format: functional
Mus musculus [23] = assay: In vivo for antibody response to sheep red blood cells(SRBC) by plaque-forming cells in the spleen (PFC/spleen) after 25 mg/kg oral administration in mice.; format: functional
Mus musculus [24] = assay: as §1; format: functional; remark: listed apart in the source

Sequence of Inosine-5'-monophosphate dehydrogenase 1 (P20839 whole entry): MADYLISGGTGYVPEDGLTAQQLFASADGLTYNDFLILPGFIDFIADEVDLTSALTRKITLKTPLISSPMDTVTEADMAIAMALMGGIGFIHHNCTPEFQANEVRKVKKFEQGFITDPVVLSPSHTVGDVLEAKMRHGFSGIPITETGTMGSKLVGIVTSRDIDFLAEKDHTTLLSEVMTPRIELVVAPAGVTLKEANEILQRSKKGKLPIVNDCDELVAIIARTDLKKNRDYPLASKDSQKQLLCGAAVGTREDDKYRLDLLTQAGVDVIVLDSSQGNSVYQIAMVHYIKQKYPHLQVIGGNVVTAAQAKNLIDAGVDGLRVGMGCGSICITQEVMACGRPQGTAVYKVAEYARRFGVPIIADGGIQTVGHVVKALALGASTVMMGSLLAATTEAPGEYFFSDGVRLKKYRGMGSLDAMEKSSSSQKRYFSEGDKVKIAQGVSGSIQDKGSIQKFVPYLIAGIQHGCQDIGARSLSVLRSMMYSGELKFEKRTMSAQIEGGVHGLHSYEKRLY

Structure (SMILES) | IC50 [1] [µM] | IC50 [2] [µM] | IC50 [3] [µM] | IC50 [4] [µM] | also measured
COc1c(C)c2c(c(O)c1C/C=C/CCC(=O)O)C(=O)OC2 | 4.8 | 4.8 | 4.8 |  | 
COc1c(C)c2c(c(O)c1CSCCC(=O)O)C(=O)OC2 | > 10 | > 10 | > 10 | 10.9 | 
COc1c(C)c2c(c(O)c1CC1C(F)(F)C1(C)CCC(=O)O)C(=O)OC2 (stereo unspecified) | 3.1 | 2.8 | 10 | 2.6 | 
COc1c(C)c2c(c(O)c1CSCCCC(=O)O)C(=O)OC2 | > 10 | > 10 | > 10 | 22.7 | 
COc1c(C)c2c(c(O)c1CC=C=C(C)CCC(=O)O)C(=O)OC2 | 0.35 | 0.35 | 0.15 | 1.2 | PPM (Mus musculus [5]): 114; inhibition in vivo at 40 mg/kg (Mus musculus [6]): 22%; PPM (Mus musculus [7]): 657; inhibition in vivo at 100 mg/kg (Mus musculus [8]): 80%; PFC/spleen (Mus musculus [9]): 99333; inhibition in vivo at 50 mg/kg (Mus musculus [10]): -20%; inhibition in vivo at 25 mg/kg (Mus musculus [11]): 16%; inhibition in vivo at 100 mg/kg (Mus musculus [12]): 79%; inhibition in vivo at 40 mg/kg (Mus musculus [13]): 15%; PFC/spleen (Mus musculus [14]): 112416; PFC/spleen (Mus musculus [15]): 96583; inhibition in vivo at 25 mg/kg (Mus musculus [16]; Mus musculus, Spleen, po): 18%; PPM (Mus musculus [17]): 630 and 583; PFC/spleen (Mus musculus [18]): 17000; inhibition in vivo at 50 mg/kg (Mus musculus [19]): -33%
COc1c(C)c2c(c(O)c1CC1CC1(C)CCC(=O)O)C(=O)OC2 (stereo unspecified) | 3.8 | 1.7 | 4.3 | 1.1 | 
COc1c(C)c2c(c(O)c1CC#CCCC(=O)O)C(=O)OC2 | 4.8 | 2.4 | 7.5 | 2.6 | 
COc1c(C)c2c(c(O)c1CC#CCCCC(=O)O)C(=O)OC2 | 6 | 6 | > 10 | 2.5 | 
COc1c(C)c2c(c(O)c1CCCCCCC(=O)O)C(=O)OC2 | > 10 | > 10 | > 10 | 1.8 | 
COc1c(C)c2c(c(O)c1C/C=C/CCCC(=O)O)C(=O)OC2 | > 10 | > 10 | > 10 |  | 
COc1c(C)c2c(c(O)c1CCCCCC(=O)O)C(=O)OC2 | 2.5 | 4.3 | 1.6 | 0.94 | 
COc1c(C)c2c(c(O)c1CC1C(Br)(Br)C1(C)CCC(=O)O)C(=O)OC2 (stereo unspecified) | 4.4 | > 10 | > 10 | 3.1 | 
COc1c(C)c2c(c(O)c1C/C=C(\C)CCC(=O)O)C(=O)OC2 [MYCOPHENOLIC ACID] | 0.06 | 0.02 | 0.06 | 0.02 | PFC/spleen (Mus musculus [20]): 45333; PPM (Mus musculus [21]): 308 PPM; Inhibition (Mus musculus [22]): 65% and 44%; Inhibition (Mus musculus [16]; 25 mg/kg): 69% and 46%; PFC/spleen (Mus musculus [23]): 36027; PPM (Mus musculus [24]): 264
